Data set [1] has as its system Staphylococcus aureus. Put plainly: Antimicrobial activity against Staphylococcus aureus ATCC 25923 assessed as reduction in bacterial growth at 64 uM incubated for 16 hrs by broth dilution method relative to control. The conditions noted are these: ATCC 25923, 16 h. Format: functional. Put shortly:
(§1)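 Bacterial growth was measured with the strain panel split into Gram-negative and Gram-positive groups. Growth is expressed as percentage of vehicle-treated control bacteria. Values are the mean of three independent experiments ± SEM. Each treated group was compared with control for significance (p < 0.05, 0.01, 0.0001). The highest concentration tested was 64 μM.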
On the technique in general: Broth dilution looks for growth in wells or tubes with falling amounts of substance.

A short description of data set [2]: Cytotoxicity against human HaCaT cells assessed as reduction in cell viability at 64 uM incubated for 24 hrs by MTT assay relative to control. Format: cell-based. The conditions noted are these: read-out: INH. Put shortly: (§2)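 Human immortalized keratinocytes (HaCaT) were exposed for 24 h across 16–64 μM. Metabolically active cells were read by MTT and calculated as a percentage of vehicle-treated cells. Values are the mean of three independent experiments ± SEM.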
In general terms: Formazan colour is commonly taken as a measure of viable cells.

For data set [3], the system named is Priestia megaterium. Put plainly: Antimicrobial activity against Bacillus megaterium Bm11 assessed as reduction in bacterial growth at 16 to 64 uM incubated for 16 hrs by broth dilution method relative to control. Type of data set: functional. A digest of the protocol:
as §1

Data set [4] has as its system Staphylococcus epidermidis. Put plainly: Antimicrobial activity against Staphylococcus epidermidis ATCC 12228 assessed as reduction in bacterial growth at 64 uM incubated for 16 hrs by broth dilution method relative to control. Type of data set: functional. The conditions noted are these: ATCC 12228, 16 h. Put shortly:
as §1

Data set [5] relates to Bacillus thuringiensis. Put plainly: Antimicrobial activity against Bacillus thuringiensis B15 assessed as reduction in bacterial growth at 64 uM incubated for 16 hrs by broth dilution method relative to control. Format: functional. The settings on record: B15, 16 h. Put shortly: as §1
The subject of data set [6] is Bacillus thuringiensis. The experiment in a line: Antimicrobial activity against Bacillus thuringiensis B15 assessed as reduction in bacterial growth at 16 to 64 uM incubated for 16 hrs by broth dilution method. Type of data set: functional, organism-based. Put shortly: as §1
Data set [7] has as its system Priestia megaterium. The experiment in a line: Antimicrobial activity against Bacillus megaterium Bm11 assessed as reduction in bacterial growth at 16 to 64 uM incubated for 16 hrs by broth dilution method. Format: functional, organism-based. Put shortly:
as §1

Data set [8] has as its system Staphylococcus epidermidis. Put plainly: Antimicrobial activity against Staphylococcus epidermidis ATCC 12228 assessed as reduction in bacterial growth at 16 to 64 uM incubated for 16 hrs by broth dilution method. Type of data set: functional, organism-based. Put shortly: as §1
Data set [9] has as its system Staphylococcus aureus. Put plainly: Antimicrobial activity against Staphylococcus aureus ATCC 25923 assessed as reduction in bacterial growth at 16 to 64 uM incubated for 16 hrs by broth dilution method. Format: functional, organism-based. Put shortly:
as §1

In the next data set the test system is Pseudomonas aeruginosa. The experiment in a line: Antimicrobial activity against Pseudomonas aeruginosa ATCC 27853 assessed as reduction in bacterial growth at 16 to 64 uM incubated for 16 hrs by broth dilution method. Type of data set: functional, organism-based. A digest of the protocol:
as §1

The next data set concerns HaCaT. Put plainly: Cytotoxicity against human HaCaT cells assessed as reduction in cell viability at 16 to 64 uM incubated for 24 hrs by MTT assay. Format: cell-based. Put shortly:
as §2

The subject of a further data set is Escherichia coli. The experiment in a line: Antimicrobial activity against Escherichia coli ATCC 25922 assessed as reduction in bacterial growth at 16 to 64 uM incubated for 16 hrs by broth dilution method. Format: functional, organism-based. A digest of the protocol: as §1

The source made the active and inactive calls. The rule behind the calls is not given here.

As usually defined, the inhibition is the share of the control response that was lost under treatment.

Turning to `C[C@]12C=C[C@@]3(CC[C@@H]4[C@@](C)(COC(=O)CCC(=O)O)CCC[C@@]4(C)[C@@H]3CC1)C2`, the inhibition at 64 µM amounted to 40% in the data set with Staphylococcus aureus [1], 80% in data set [4] and 100% in the data set with Bacillus thuringiensis [5]. In data set [2], the cytotoxicity at 24 h, 64 µM amounted to 20%. Further, the “inhibition (INH)” value in the data set with Priestia megaterium [3] came out at 80%.
`C[C@]12C=C[C@@]3(CC[C@@H]4[C@@](C)(CO)CCC[C@@]4(C)[C@@H]3CC1)C2`: the inhibition result (in the data set on Bacillus thuringiensis [6]; in the data set on Priestia megaterium [7]; in data set [8]; with Staphylococcus aureus [9]; in the data set with Pseudomonas aeruginosa; in the data set on Escherichia coli) was “inactive” each time. Moreover, the Activity result with HaCaT is “Non-Toxic”.
As to `C[C@]12C=C[C@@]3(CC[C@@H]4[C@@](C)(COC(=O)CC(=O)OC[C@@]5(C)CCC[C@]6(C)[C@@H]5CC[C@@]57C=C[C@@](C)(CC[C@H]56)C7)CCC[C@@]4(C)[C@@H]3CC1)C2`, the inhibition result (with Bacillus thuringiensis [6]; in the data set on Priestia megaterium [7]; in data set [8]; with Staphylococcus aureus [9]; with Pseudomonas aeruginosa; with Escherichia coli) was “inactive” in each case.
With `C[C@]12C=C[C@@]3(CC[C@@H]4[C@@](C)(COC(=O)CCC(=O)OC[C@@]5(C)CCC[C@]6(C)[C@@H]5CC[C@@]57C=C[C@@](C)(CC[C@H]56)C7)CCC[C@@]4(C)[C@@H]3CC1)C2`, the inhibition result (in the data set with Bacillus thuringiensis [6]; in the data set on Priestia megaterium [7]; in data set [8]; in the data set with Staphylococcus aureus [9]; with Pseudomonas aeruginosa; in the data set with Escherichia coli) was “inactive” throughout.
As to `C[C@]12C=C[C@@]3(CC[C@@H]4[C@@](C)(COC(=O)C(=O)O)CCC[C@@]4(C)[C@@H]3CC1)C2`, the values for the inhibition at 64 µM (with Staphylococcus aureus [1]; in data set [4]; with Bacillus thuringiensis [5]) were 40%, 50% and 50%, respectively. For the same compound, the cytotoxicity at 24 h, 64 µM in data set [2] is 36%.
Turning to `C[C@]12C=C[C@@]3(CC[C@@H]4[C@@](C)(COC(=O)C(=O)OC[C@@]5(C)CCC[C@]6(C)[C@@H]5CC[C@@]57C=C[C@@](C)(CC[C@H]56)C7)CCC[C@@]4(C)[C@@H]3CC1)C2`, the inhibition result (with Bacillus thuringiensis [6]; in the data set on Priestia megaterium [7]; in [8]; in the data set on Staphylococcus aureus [9]; with Pseudomonas aeruginosa; in the data set on Escherichia coli) was “inactive” throughout.
Take `C[C@]12C=C[C@@]3(CC[C@@H]4[C@@](C)(COC(=O)CC(=O)O)CCC[C@@]4(C)[C@@H]3CC1)C2`: the inhibition entry (in the data set with Bacillus thuringiensis [6]; in the data set on Priestia megaterium [7]; in data set [8]; in the data set on Staphylococcus aureus [9]) was “Active” in each case. Further, in [2], the cytotoxicity at 24 h, 64 µM was 14%. Further, in the data set with Priestia megaterium [3], the “inhibition (INH)” value is given as over 70%. For the same compound, the inhibition at 64 µM in the data set on Bacillus thuringiensis [5] is over 70%.

The values are drawn from ChEMBL document CHEMBL4613291, “Structural Elucidation and Antimicrobial Characterization of Novel Diterpenoids from Fabiana densa var. ramulosa” (ACS Med Chem Lett, 2020).
